According to publication PMC9391279 (Cell chemical biology, 2022):

Tests used:
[1] = target: BRD4(BD1); conditions: read-out: KD,BD1, ref Faivre et al., 2020; cited from earlier work
[2] = target: BRD4(BD2); conditions: read-out: KD,BD2, ref Faivre et al., 2020; cited from earlier work
[3] = target: Keap1-BTB domain (Homo sapiens, UniProt Q14145); assay: TR-FRET ligand displacement assay, Keap1-BTB domain; type: binding
[4] = target: T1, BRD4 in MDA-MB-231 cells (Homo sapiens, UniProt O60885); assay: BRD4 degradation rescue experiments, MDA-MB-231; type: cell-based, H. sapiens; conditions: for Rescue of CS-JQ1-induced BRD4 degradation by co-treatment: MDA-MB-231, co-treatment with CS-JQ1, 5 h; for Rescue of dBET6-induced BRD4 degradation by co-treatment: MDA-MB-231, co-treatment with dBET6, 5 h
[5] = target: T2, BRD4 in MCF7 cells (Homo sapiens, UniProt O60885); assay: BRD4 degradation rescue experiments, MCF7; type: cell-based, H. sapiens; conditions: for Rescue of CS-JQ1-induced BRD4 degradation by co-treatment: MCF7, co-treatment with CS-JQ1, 5 h; for Rescue of dBET6-induced BRD4 degradation by co-treatment: MCF7, co-treatment with dBET6, 5 h
[6] = target: Keap1-Kelch domain (Homo sapiens, UniProt Q14145); assay: TR-FRET ligand displacement assay, Keap1-Kelch domain; type: binding
[7] = tested on: full-length Keap1 and individual BRD4 bromodomains; type: biochemical; conditions: BRD4(BD1) or BRD4(BD2)
[8] = target: T1, BRD4 in MDA-MB-231 cells; assay: TR-FRET BRD4 quantification, 96-well plate format; type: cell-based, H. sapiens; conditions: MDA-MB-231, 30 min to 10 h, 96-well no wash-out
[9] = target: T2, BRD4 in MCF7 cells; assay: TR-FRET BRD4 quantification, 24-well plate format, MCF7; type: cell-based, H. sapiens; conditions: MCF7, 5 h treatment, 1 h washout
[10] = target: T1, BRD4 in MDA-MB-231 cells; assay: TR-FRET BRD4 quantification, 24-well plate format, MDA-MB-231; type: cell-based, H. sapiens; conditions: MDA-MB-231, 5 h treatment, 1 h washout
[11] = target: T1, BRD4 in MDA-MB-231 cells; assay: BRD4 ubiquitination by immunoprecipitation / Western blot; type: cell-based, H. sapiens; conditions: MDA-MB-231, 5 h
[12] = tested on: BRD4; assay: TR-FRET ligand displacement assays with recombinant BRD4; type: binding, human; conditions: Figure 4B
Summary of the method: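 Tracer displacement of JQ1-FITC (20 nM) from 4 nM GST-BRD4(BD1) or GST-BRD4(BD2) with 4 nM CoraFluor-1 anti-GST VHH, in HEPES/NaCl/BSA/Tween buffer, pH 7.5. Endogenous BRD4 was tested in clarified MCF7 lysate at 0.8 mg/mL total protein. Floor was a 10 μM reference inhibitor; ceiling was no inhibitor. Four-parameter IC50 fits were converted to KD,app by Cheng-Prusoff using tracer KD,app.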

Chain of Keap1-BTB domain (Q14145 whole entry, the tested form may be a part): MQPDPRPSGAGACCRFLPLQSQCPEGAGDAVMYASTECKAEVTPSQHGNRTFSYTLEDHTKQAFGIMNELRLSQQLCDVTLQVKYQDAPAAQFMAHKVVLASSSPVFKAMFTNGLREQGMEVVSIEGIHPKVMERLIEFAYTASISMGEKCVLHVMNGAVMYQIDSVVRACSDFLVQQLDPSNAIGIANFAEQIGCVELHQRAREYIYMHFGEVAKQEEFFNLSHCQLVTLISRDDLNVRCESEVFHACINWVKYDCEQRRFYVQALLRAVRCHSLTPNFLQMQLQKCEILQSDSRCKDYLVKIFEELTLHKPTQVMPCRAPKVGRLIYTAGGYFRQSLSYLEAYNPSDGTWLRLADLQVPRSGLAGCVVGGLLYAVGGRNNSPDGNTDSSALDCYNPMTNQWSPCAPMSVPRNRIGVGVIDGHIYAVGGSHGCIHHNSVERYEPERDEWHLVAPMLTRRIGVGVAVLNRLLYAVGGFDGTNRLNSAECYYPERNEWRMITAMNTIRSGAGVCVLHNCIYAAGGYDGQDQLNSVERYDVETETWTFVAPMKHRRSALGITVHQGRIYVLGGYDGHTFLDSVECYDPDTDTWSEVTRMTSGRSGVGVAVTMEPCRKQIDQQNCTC
Chain of Keap1-Kelch domain (Q14145 whole entry, the tested form may be a part): as above

SMILES	Rescue of CS-JQ1-induced BRD4 degradation by co-treatment [4]	Rescue of CS-JQ1-induced BRD4 degradation by co-treatment [5]	Rescue of dBET6-induced BRD4 degradation by co-treatment [5]	Rescue of dBET6-induced BRD4 degradation by co-treatment [4]	further results
CCS(=O)(=O)Nc1ccc(Oc2ccc(F)cc2F)c(-c2cn(C)c(=O)c3[nH]ccc23)c1 [ABBV-075, ABBV-075 (Mivebresib)]					Kd [1]: 13.8 nM; Kd [2]: 2.5 nM
COC(=O)[C@]12CCC(C)(C)C[C@H]1[C@H]1C(=O)C=C3[C@@]4(C)C=C(C#N)C(=O)C(C)(C)[C@@H]4CC[C@@]3(C)[C@]1(C)CC2 [CDDO-Me, bardoxolone methyl]	not altered				Kd [3]: 24 nM
CC1=C(O)C(=O)C=C2C1=CC=C1[C@@]2(C)CC[C@@]2(C)[C@@H]3C[C@](C)(C(=O)O)CC[C@]3(C)CC[C@]12C [CS, celastrol]	reduced CS-JQ1 degradation efficiency	reduced CS-JQ1 degradation efficiency			
CC1=C(O)C(=O)C=C2C1=CC=C1[C@@]2(C)CC[C@@]2(C)[C@@H]3C[C@](C)(C(=O)NCCCOCCOCCOCCCNC(=O)CC4N=C(c5ccc(Cl)cc5)c5c(sc(C)c5C)-n5c(C)nnc54)CC[C@]3(C)CC[C@]12C (stereo partly drawn) [CS-JQ1, (2R,4aS,6aS,12bR,14aS,14bR)-N-(1-(4-(4-chlorophenyl)-2,3,9-trimethyl-6H-thieno[3,2-f][1,2,4]triazolo[4,3-a][1,4]diazepin-6-yl)-2-oxo-7,10,13-trioxa-3-azahexadecan-16-yl)-10-hydroxy-2,4a,6a,9,12b,14a-hexamethyl-11-oxo-1,2,3,4,4a,5,6,6a,11,12b,13,14,14a,14b-tetradecahydropicene-2-carboxamide]					Affinity for the Keap1 BTB domain (in words) ([3]; compared with celastrol): slightly improved affinity; Binding to the Keap1 Kelch domain (in words) [6]: lost the ability to bind; Ternary complex formation between full-length Keap1 and individual BRD4 bromodomains [7]: could induce ternary complex formation; BRD4 degradation kinetics (in words) [8]: slightly slower kinetics; BRD4 level by TR-FRET after treatment (in words) [9]: dose-dependent and efficient degradation of BRD4; BRD4 level by TR-FRET after treatment (in words) [10]: dose-dependent and efficient degradation of BRD4; Induction of BRD4 ubiquitination [11]: induce BRD4 ubiquitination; Target engagement with BRD4 (in words) [12]: validated target engagement with BRD4
Cc1ncsc1-c1ccc(CNC(=O)[C@@H]2C[C@@H](O)CN2C(=O)[C@@H](NC(=O)COCCOCCOCCNC(=O)C[C@@H]2N=C(c3ccc(Cl)cc3)c3c(sc(C)c3C)-n3c(C)nnc32)C(C)(C)C)cc1 [MZ1]					BRD4 degradation kinetics (in words) [8]: slightly slower degradation kinetics

More lines, main results first:

Rescue of CS-JQ1-induced BRD4 degradation by co-treatment [4]	Rescue of CS-JQ1-induced BRD4 degradation by co-treatment [5]	Rescue of dBET6-induced BRD4 degradation by co-treatment [5]	Rescue of dBET6-induced BRD4 degradation by co-treatment [4]	SMILES	further results
restored BRD4 levels	restored BRD4 levels	attenuated	attenuated	NS(=O)(=O)OC[C@@H]1C[C@@H](n2ccc3c(N[C@H]4CCc5ccccc54)ncnc32)C[C@@H]1O [MLN4924]	
restored BRD4 levels	restored BRD4 levels	attenuated	attenuated	NS(=O)(=O)OC[C@H]1C[C@@H](Nc2ccnc3cc(-c4cccc(SC(F)(F)F)c4)nn23)[C@H](O)[C@@H]1O [MLN7243]	
		attenuated	attenuated	CC(C)C[C@H](NC(=O)[C@H](Cc1ccccc1)NC(=O)c1cnccn1)B(O)O [bortezomib]	
		attenuated	attenuated	Nc1cccc2c1C(=O)N(C1CCC(=O)NC1=O)C2=O (stereo not drawn) [pomalidomide]	
